According to ChEMBL document CHEMBL4138104, “Indole carboxylic acid esters of melampomagnolide B are potent anticancer agents against both hematological and solid tumor cells” (Eur J Med Chem, 2017):
Calls of active or inactive are those of the source. No cut-off for these calls is given here.

Assays:
Assay type in all cases: functional
[1] = Cytotoxicity against human M9-ENL1 cells assessed as reduction in cell viability by trypan blue staining-based assay
Outline: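 M9-ENL1 AML cells (MLL-ENL-transduced human blood cells) plated at 10^6 cells/mL in alpha-MEM with 5% human plasma, 20% FBS, SCF, IL-3, IL-7 and FLT3. Drug diluted from DMSO stock into PBS, final DMSO ≤0.5%. After 24 h exposure, dead cells assessed by trypan blue and by flow cytometry (Annexin V/PI or Annexin V/7-AAD). Viability normalized to vehicle; EC50 from dose-response curves; triplicate.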

[2] = Potency index, ratio of melampomagnolide-B EC50 to compound EC50 for human M9-ENL1 cells
Outline: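 M9-ENL1 AML cells, derived by MLL-ENL transduction of human blood cells, were plated at 10^6 cells/mL in alpha-MEM with 5% human plasma, 20% FBS, SCF, IL-3, IL-7 and FLT3 ligand. Exposure was 24 h. Non-apoptotic (Annexin V/7-AAD double-negative) fraction was normalized to vehicle, in triplicate, to give EC50. PTL and MMB were run as reference controls.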

[3] = species on record: Rattus norvegicus; test: Inhibition of colony formation of rat 9LSF cells at 5 to 20 uM after 48 hrs by colony formation assay
Outline: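 9L-SF cells were seeded in 60 mm dishes to reach 50% confluence (6.65×10^4 cells/cm²) after 24 h. They were treated 48 h with drug serially diluted from DMSO stock (max 0.05% DMSO), then rinsed, trypsinized, counted and seeded in triplicate flasks for colonies. Lethally irradiated (25 Gy) feeders kept density at 2,000 cells/cm². Survival was normalized to control plating efficiency, with three experiments.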

Row | SMILES | EC50 [1] [µM] | Ratio IC50 [2] | inhibition [3]
1 | C=C1C(=O)O[C@@H]2[C@H]3O[C@]3(C)CC/C=C(/COC(=O)Cc3c[nH]c4ccccc34)CC[C@@H]12 | 4 | 2 - 20 | 
2 | C=C1C(=O)O[C@H]2[C@H]1CC/C(CO)=C\CC[C@@]1(C)O[C@@H]21 |  |  | Active
3 | O=C(O)c1cc2ccccc2[nH]1 |  |  | Active
4 | C=C1C(=O)O[C@@H]2[C@H]3O[C@]3(C)CC/C=C(/COC(=O)c3ccc4[nH]ccc4c3)CC[C@@H]12 | 3 | 2 - 20 | 
5 | C=C1C(=O)O[C@@H]2[C@H]3O[C@]3(C)CC/C=C(/COC(=O)Cc3c(C)n(C(=O)c4ccc(Cl)cc4)c4ccc(OC)cc34)CC[C@@H]12 | 2.7 | 2 - 20 | 
6 | C=C1C(=O)O[C@@H]2[C@H]3O[C@]3(C)CC/C=C(/COC(=O)c3sc4ccccc4c3Cl)CC[C@@H]12 | 2.1 | 2 - 20 | 
7 | C=C1C(=O)O[C@@H]2[C@H]3O[C@]3(C)CC/C=C(/COC(=O)c3ccc4cc[nH]c4c3)CC[C@@H]12 | 2.5 | 2 - 20 | 
